The values below come from ChEMBL document CHEMBL1933058, “5-(2-amino-pyrimidin-4-yl)-1H-pyrrole and 2-(2-amino-pyrimidin-4-yl)-1,5,6,7-tetrahydro-pyrrolo[3,2-c]pyridin-4-one derivatives as new classes of selective and orally available Polo-like kinase 1 inhibitors” (Bioorg Med Chem Lett, 2012).

pIC50: −log10 of the molar value. The source made the active and inactive calls. The calls are words filed in the database; no cut-off is given here.

The target in data set [1] is Serine/threonine-protein kinase PLK1 (Homo sapiens, UniProt P53350). Description: Inhibition of PLK1.
Serine/threonine-protein kinase PLK1, sequence (P53350 whole entry): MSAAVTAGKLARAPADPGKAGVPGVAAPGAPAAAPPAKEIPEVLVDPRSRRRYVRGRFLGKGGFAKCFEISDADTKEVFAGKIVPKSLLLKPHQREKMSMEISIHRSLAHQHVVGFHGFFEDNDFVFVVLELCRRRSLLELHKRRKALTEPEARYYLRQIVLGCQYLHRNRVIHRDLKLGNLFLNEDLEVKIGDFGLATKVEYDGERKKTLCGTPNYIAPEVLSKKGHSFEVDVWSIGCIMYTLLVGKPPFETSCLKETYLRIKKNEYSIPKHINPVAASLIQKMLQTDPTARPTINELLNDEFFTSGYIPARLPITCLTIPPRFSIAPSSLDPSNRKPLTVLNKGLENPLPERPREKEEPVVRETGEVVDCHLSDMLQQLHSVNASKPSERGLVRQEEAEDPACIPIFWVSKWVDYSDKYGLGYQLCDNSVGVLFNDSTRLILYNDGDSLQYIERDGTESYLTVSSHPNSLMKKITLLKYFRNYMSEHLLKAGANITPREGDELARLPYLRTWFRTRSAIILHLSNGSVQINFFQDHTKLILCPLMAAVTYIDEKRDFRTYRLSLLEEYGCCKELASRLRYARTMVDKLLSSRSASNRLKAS
For data set [2], the target named is Serine/threonine-protein kinase PLK3 (Homo sapiens, UniProt Q9H4B4). Description: Inhibition of PLK3.
Serine/threonine-protein kinase PLK3, sequence (Q9H4B4 whole entry): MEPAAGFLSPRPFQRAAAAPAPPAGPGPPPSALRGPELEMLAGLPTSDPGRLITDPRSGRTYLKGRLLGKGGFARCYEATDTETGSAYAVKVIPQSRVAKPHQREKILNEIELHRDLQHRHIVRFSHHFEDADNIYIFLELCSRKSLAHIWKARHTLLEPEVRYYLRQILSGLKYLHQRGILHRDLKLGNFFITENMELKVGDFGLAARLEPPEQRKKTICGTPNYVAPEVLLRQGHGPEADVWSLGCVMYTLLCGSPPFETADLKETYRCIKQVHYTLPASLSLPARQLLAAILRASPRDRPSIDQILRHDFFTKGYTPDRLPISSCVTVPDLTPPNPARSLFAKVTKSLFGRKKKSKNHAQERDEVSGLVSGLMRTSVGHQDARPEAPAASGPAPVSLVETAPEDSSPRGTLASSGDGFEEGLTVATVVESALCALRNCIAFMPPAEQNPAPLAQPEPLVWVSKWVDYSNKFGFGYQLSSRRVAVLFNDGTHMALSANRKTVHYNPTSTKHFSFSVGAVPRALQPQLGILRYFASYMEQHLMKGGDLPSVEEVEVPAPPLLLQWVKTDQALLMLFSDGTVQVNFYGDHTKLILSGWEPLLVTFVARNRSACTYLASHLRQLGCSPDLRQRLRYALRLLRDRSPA
Data set [3] has as its target T1, Aurora kinase A (Homo sapiens, UniProt O14965).
T1 sequence (O14965 whole entry): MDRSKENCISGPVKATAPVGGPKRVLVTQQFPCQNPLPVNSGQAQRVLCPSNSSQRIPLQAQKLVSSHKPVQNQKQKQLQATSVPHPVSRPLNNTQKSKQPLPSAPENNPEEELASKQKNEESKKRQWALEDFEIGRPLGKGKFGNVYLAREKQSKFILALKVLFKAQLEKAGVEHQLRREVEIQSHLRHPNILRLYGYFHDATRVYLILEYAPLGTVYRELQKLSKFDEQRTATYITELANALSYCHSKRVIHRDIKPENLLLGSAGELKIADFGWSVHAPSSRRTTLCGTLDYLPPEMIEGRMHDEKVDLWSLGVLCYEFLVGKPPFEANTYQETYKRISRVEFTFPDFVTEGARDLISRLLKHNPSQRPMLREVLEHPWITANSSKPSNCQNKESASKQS
Description: Inhibition of Aurora-A.

Data set [4] addresses Cyclin-dependent kinase 2/cyclin A (Homo sapiens, UniProt P24941). Description: Inhibition of CDK2/cyclin A. The data set is classed as protein-complex assay.
Data set [5] deals with A2780. As to the kind of experiment: Antiproliferative activity against human A2780 cells. In kind it is functional, cell-based.
Data set [6] deals with Serine/threonine-protein kinase PLK2 (Homo sapiens, UniProt Q9NYY3). As to the kind of experiment: Inhibition of PLK2.
Serine/threonine-protein kinase PLK2, sequence (Q9NYY3 whole entry): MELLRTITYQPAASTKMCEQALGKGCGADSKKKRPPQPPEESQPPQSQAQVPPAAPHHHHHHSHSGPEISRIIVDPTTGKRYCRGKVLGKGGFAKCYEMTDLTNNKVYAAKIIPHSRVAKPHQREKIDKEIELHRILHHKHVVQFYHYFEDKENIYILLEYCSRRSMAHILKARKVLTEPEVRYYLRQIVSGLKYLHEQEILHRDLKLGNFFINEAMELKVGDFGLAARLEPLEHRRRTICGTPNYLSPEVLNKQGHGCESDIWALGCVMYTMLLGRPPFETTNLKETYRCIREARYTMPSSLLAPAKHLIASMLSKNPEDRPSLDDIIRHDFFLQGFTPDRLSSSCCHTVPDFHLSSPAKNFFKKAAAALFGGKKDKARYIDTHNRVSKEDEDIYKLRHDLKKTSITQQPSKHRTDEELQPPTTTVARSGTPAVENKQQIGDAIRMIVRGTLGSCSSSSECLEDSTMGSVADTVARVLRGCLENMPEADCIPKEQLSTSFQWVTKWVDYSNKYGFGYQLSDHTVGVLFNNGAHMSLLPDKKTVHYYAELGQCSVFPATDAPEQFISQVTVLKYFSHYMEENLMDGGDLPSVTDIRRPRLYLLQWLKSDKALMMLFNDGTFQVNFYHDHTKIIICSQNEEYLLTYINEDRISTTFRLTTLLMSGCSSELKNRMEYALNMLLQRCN
Data set [7] is described as follows: Volume of distribution at steady state in Nu/Nu Balb Harlan mouse at 10 mg/kg, iv. The data set is classed as ADME, organism-based. The arrangement: dose 10 mg/kg, route intravenous. The conditions noted are these: in vivo, read-out: Vdss.
Data set [8] in a line: Oral bioavailability in Nu/Nu Balb Harlan mouse at 10 mg/kg. In kind it is ADME, organism-based. The conditions noted are these: in vivo.
Data set [9] can be described thus: Terminal half life in Nu/Nu Balb Harlan mouse at 10 mg/kg, po. In kind it is ADME, organism-based. Also noted: dose 10 mg/kg, route oral. Particulars: in vivo, read-out: beta t1/2 (converted).
The nature of data set [10]: Clearance in Nu/Nu Balb Harlan mouse at 10 mg/kg, iv. In kind it is ADME, organism-based. Also noted: dose 10 mg/kg, route intravenous. Particulars: in vivo. A digest of the protocol: (§1)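 Male Balb Nu/Nu mice (Harlan) received a single 10 mg/kg intravenous dose, n = 3 animals per study. Vehicle was either trifluoroacetate salt in dextrose or free base in 50% PEG 400/glucosate, depending on compound. Parameters were reported as mean ± standard deviation.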

A short description of data set [11]: Cmax in Nu/Nu Balb Harlan mouse at 10 mg/kg, po. In kind it is ADME, organism-based. Also noted: dose 10 mg/kg, route oral. Particulars: in vivo.
The nature of data set [12]: AUC (0 to infinity) in Nu/Nu Balb Harlan mouse at 10 mg/kg, po. The data set is classed as ADME, organism-based. The arrangement: time infinity, dose 10 mg/kg, route oral. Particulars: plasma.
Data set [13] can be described thus: AUC (0 to infinity) in Nu/Nu Balb Harlan mouse at 10 mg/kg, iv. In kind it is ADME, organism-based. Also noted: time infinity, dose 10 mg/kg, route intravenous. Particulars: plasma. A digest of the protocol:
as §1

Data set [14] in a line: Half life in Nu/Nu Balb Harlan mouse at 10 mg/kg, iv. In kind it is ADME, organism-based. Also noted: dose 10 mg/kg, route intravenous. The conditions noted are these: in vivo. Put shortly: as §1
In data set [15] the test system is A2780. As to the kind of experiment: Cell cycle arrest in human A2780 cells assessed as increase of phospho Ser10 histone H3 level at 0.05 to 5 uM after 1 hr by Western blotting analysis. In kind it is functional, cell-based. A digest of the protocol: (§2)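 A2780 cells got 1 h exposure at 0.05, 0.5 and 5 µM, with nocodazole-treated cells as comparator. Western blot was used to probe the PLK1 substrate marker pSer46 TCTP and the mitotic marker pSer10 histone H3.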

For data set [16], the system named is A2780. Description: Induction of apoptosis in human A2780 cells assessed as PARP cleavage at 5 uM after 24 hrs by Western blotting analysis. In kind it is functional, cell-based. A digest of the protocol: (§3)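 A2780 cells were treated for 24 h at 0.05, 0.5 and 5 µM, with nocodazole as positive control. Lysates were immunoblotted for pSer10 histone H3, pThr199 nucleophosmin, cyclin B1, cyclin A, PARP cleavage and caspase 3 activation.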

In data set [17] the test system is A2780. Description: Cell cycle arrest in human A2780 cells assessed as induction of phospho Thr199 nucleophosmin level after 24 hrs by Western blotting analysis. In kind it is functional, cell-based. Put shortly:
as §3
In general terms: A western blot detects proteins with antibodies after separation by electrophoresis.

Data set [18] has as its system A2780. As to the kind of experiment: Cell cycle arrest in human A2780 cells assessed as increase of phospho Ser10 histone H3 level after 24 hrs by Western blotting analysis. In kind it is functional, cell-based. Put shortly: as §3
Data set [19] deals with A2780. Description: Cell cycle arrest in human A2780 cells assessed as reduction of phospho Ser46 TCTP level at 0.05 to 5 uM after 1 hr by Western blotting analysis. The data set is classed as functional, cell-based. Put shortly:
as §2

Data set [20] has as its system A2780. As to the kind of experiment: Cell cycle arrest in human A2780 cells assessed as accumulation at G2/M phase at 0.05 to 5 uM after 24 hrs by FACS analysis. The data set is classed as functional, cell-based. A digest of the protocol: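 A2780 cells were exposed for 24 h to 0.05, 0.5 or 5 µM. Cell-cycle distribution was read by flow cytometry (FACS), scoring G2-M accumulation. Nocodazole-treated cells served as positive control.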
Background: A flow cytometer gives signals particle by particle.

In data set [21] the test system is A2780. Description: Induction of apoptosis in human A2780 cells assessed as caspase3 activation at 5 uM after 24 hrs by Western blotting analysis. In kind it is functional, cell-based. Put shortly:
as §3

What is called pIC50 is −log10 of the IC50, conventionally taken in molar units. With `CN1CCN(c2ccc(OC(F)(F)F)c(Nc3nccc(-c4cc(C(N)=O)cn4CCO)n3)c2)CC1`, the pIC50 was 6.82 in data set [1]; under 5.00 in [2]; under 5.00 in data set [3]; under 5.00 in data set [4]; 5.60 in data set [5]; under 5.00 in [6].

`NC(=O)c1c[nH]c(-c2ccnc(N)n2)c1`: the pIC50 in [1], in [3] and in data set [4] was under 5.00 each time.

With `CN1CCN(c2ccc(OC(F)(F)F)c(Nc3nccc(-c4cc5c(n4CC(F)(F)F)CCNC5=O)n3)c2)CC1`, the negative logarithm of the IC50 (pIC50) was 7.55 in [1]; under 5.00 in [2]; under 5.00 in [3]; under 5.00 in data set [4]; 7.21 in [5]; under 5.00 in data set [6].

For orientation: bioavailability means dose-corrected exposure relative to a reference, in per cent. The low end stands for poor availability, the high end for good availability. A word on the clearance: it is the volume of plasma or blood freed of the substance per unit of time. The term Cmax denotes the highest concentration seen after dosing. As usually defined, the AUC(0-inf) is total exposure, with the tail of the curve extrapolated. As to `CN1CCN(c2ccc(OC(F)(F)F)c(Nc3nccc(-c4cc(C(N)=O)cn4C)n3)c2)CC1.O=C(O)C(F)(F)F`, the Vd in [7] is 2.5 L/kg. In data set [8], this molecule registered a bioavailability of 36%. Also, the half-life was 1.7 h in data set [9] and 0.65 h in data set [14]. This molecule also had a clearance in [10] of 74.7 mL/min/kg. For the same molecule, the peak level in data set [11] (Cmax) was 760 nM. In addition, the AUC(0-inf) amounted to 1.92 µM·h in [12] and 5.41 µM·h in data set [13].

`Cn1cc(C(N)=O)cc1-c1ccnc(Nc2cc(N3CCN(C(=O)OC(C)(C)C)CC3)ccc2OC(F)(F)F)n1`: the negative logarithm of the IC50 (pIC50) in data set [1] was under 5.00; in data set [2], under 5.00; in data set [3] it was under 5.00; in data set [4], under 5.00; in data set [5] it was 5.35; in data set [6], under 5.00.

Turning to `CN1CCN(c2ccc(OC(F)(F)F)c(Nc3nccc(-c4cc(C(N)=O)cn4C)n3)c2)CC1`, the result in data set [15], in data set [16], in data set [19], in data set [20] and in [21] was Active. For the same molecule, the Activity result in data set [17] and in [18] was “Dose-dependent effect” in each case.

Regarding `CN1CCN(c2ccc(OC(F)(F)F)c(Nc3nccc(-c4cc5c(n4CCO)CCNC5=O)n3)c2)CC1`, the pIC50 was 6.99 in data set [1]; under 5.00 in data set [2]; under 5.00 in data set [3]; under 5.00 in data set [4]; 6.14 in data set [5]; under 5.00 in data set [6].

Consider `CN1CCN(c2ccc(OC(F)(F)F)c(Nc3nccc(-c4cc(C(N)=O)cn4CCOC4CCCCO4)n3)c2)CC1` (stereo not given), for which the negative-log IC50 (pIC50) in data set [1] is 6.57; in [2] it was under 5.00; in data set [3], under 5.00; in data set [4] it was under 5.00; in data set [5], 5.17; in [6], under 5.00.

On to `Nc1nccc(-c2cc3c([nH]2)CCNC3=O)n1`, for which the pIC50 is 5.95 in [1], under 5.00 in data set [3], 6.66 in [4] and 5.82 in data set [5].

`CN1CCN(c2ccc(OC(F)(F)F)c(Nc3nccc(-c4cc(C(N)=O)cn4CC(F)(F)F)n3)c2)CC1`: the pIC50 is 7.74 in [1]; under 5.00 in [2]; under 5.00 in [3]; under 5.00 in data set [4]; 6.96 in data set [5]; under 5.00 in data set [6].

Turning to `CN1CCN(c2ccc(OC(F)(F)F)c(Nc3nccc(-c4cc5c(n4C)CCN(C(=O)OC(C)(C)C)C5=O)n3)c2)CC1`, the pIC50 in [1] is 6.09; in [2], under 5.00; in data set [3], under 5.00; in data set [4], under 5.00; in data set [5] it was 6.75; in data set [6], under 5.00.

With `Cn1cc(C(N)=O)cc1-c1ccnc(Nc2cc(N3CCNCC3)ccc2OC(F)(F)F)n1`, the pIC50 in data set [1] is 7.74; in data set [2], under 5.00; in data set [3], under 5.00; in [4] it was under 5.00; in [5] it was 6.21; in [6] it was under 5.00.
